# ZTA DNA inh – blocks Epstein-Barr virus ZTA, an EBNA-1 counter-screen; 320,000 compounds, 0.15% hits; inhibition, % at 11 µM; P03206; AID 2234; ZTA-DNA binding, fluorescence polarization; in the data active = inhibition above about 33%
# proCasp7 act – procaspase-7 activators, primary screen, counter-screen for procaspase-3 activator project, biochemical, absorbance, HTS, human; AID 463210, 2010; recombinant procaspase-7, Ac-DEVD-pNA absorbance 405 nm; D23A/D198A/D206A triple mutant, cannot self-cleave; scale: DMSO 0, 5 µM enzyme 100; 330,000 compounds, 0.093% hits; activation, % at 8.5 µM;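 active = percent activation above the screen-wide mean plus 3 SD, cut at about 25% in these data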
#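 Detection: p-Nitroaniline absorbance at 405 nm, read at 0 and 120 min; system: Uncleavable procaspase-7 mutant enzyme; evaluation: % activation from two-timepoint absorbance difference, scaled to controls; times: 1 h enzyme–compound preincubation and 2 h substrate reaction, both 25 °C; buffer or medium: Zinc-free HEPES pH 7.4 with 300 mM NaCl, 0.01% Triton X-100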
# EBNA-1 inh – EBNA-1 DNA-binding inhibitors, primary screen, biochemical, fluorescence polarization. inhibition, % at 14.8 µM. 300,000 compounds, 0.34% hits; in the data active = inhibition above about 28%
# procasp3 activ – activators of human procaspase-3 D3A mutant, primary screen, biochemical, absorbance, PC-3 D3A mutant, single concentration; 330,000 compounds, 0.11% hits; recombinant procaspase-3 D3A, Ac-DEVD-pNA absorbance 405 nm; AID 463141, 2010; activation, % at 8.5 µM;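 active = activation above the mean of all tested compounds plus 3 SD, cut at about 21% in these data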
#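 Technique: 405 nm absorbance of p-nitroaniline, reads at 0 and 120 min; Test system: Procaspase-3 D3A mutant; Incubation: 1 h enzyme-compound preincubation, then 2 h substrate reaction, 25 °C; Repeats: singlicate, each compound tested once; Benchmarks: low control DMSO wells, high control DMSO plus 5 µM PC-3 D3A.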
# Apaf-1 inh – inhibitors of human Apaf-1 apoptosome, primary screen, biochemical, DEVD-Rh110 fluorescence, uHTS; Apoptotic protease-activating factor 1 (Homo sapiens), O14727; reconstituted apoptosome caspase-3 activity; inhibition, % at 20 µM; 330,000 compounds, 0.71% hits; AID 489030, 2010; active = inhibition of at least 40% at 20 µM
#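 Material: reconstituted apoptosome with Apaf-1, cytochrome c, caspase-9, procaspase-3, dATP. Technique: Rh110 fluorescence intensity. Buffer or medium: pH 7.5 Hepes buffer with CHAPS, BSA, DTT. Times: 30 min plus 50 min, RT.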
# GSTO1 counter – inhibitors of recombinant GSTO1, primary screen, counter-screen for RBBP9 inhibitor project, biochemical, fluorescence polarization. inhibition, % at 5.96 µM. Glutathione S-transferase omega-1 (Homo sapiens), P78417. activity-based probe fluorescence polarization. 300,000 compounds, 1.1% hits;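 active = inhibition above the campaign mean inhibition plus 3 SD, cut at about 35% in these data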
# A number is an active result; . = inactive; / = no result shown. An excerpt weighted towards active compounds, which were near 1.8% of everything screened.
SMILES,ZTA DNA inh,proCasp7 act,EBNA-1 inh,procasp3 activ,Apaf-1 inh,GSTO1 counter
CCOC(=O)C1(Cc2cccc(Cl)c2)CCCN(C(=O)c2ccc(COC)s2)C1 (configuration not stated),.,.,.,.,.,.
Cc1ccc(C)n1-c1ccc(C(=O)O)cc1,50,.,.,.,.,.
O=C(NCCCn1ccnc1)c1noc2c1CCCC2,.,.,.,.,.,.
COc1ccccc1Nc1nc(C)nc2c1oc1ccccc12,.,.,.,.,.,.
COc1ccc(NC(=O)Nc2cccc(NC(C)=O)c2)c(OC)c1,.,.,.,.,.,.
Cc1noc(C)c1COc1ccccc1C(=O)N1CCN(c2cccc(C(F)(F)F)c2)CC1,.,.,/,.,.,/
Cc1ccc(C)c2[nH]c(=O)c(C(c3nnnn3CCc3ccccc3)N3CCOCC3)cc12 (configuration not stated),.,.,.,.,.,.
O=[N+]([O-])c1c(NCCCO)cc(SCc2ccco2)c2nonc12,.,.,.,.,.,35.2
COc1ccc2[nH]c3c4c(ccc3c2c1)C(=O)C=CC4=O,/,/,/,/,45,/
COc1ccc2c(c1)OC(O)(C(F)(F)F)CC2=O (configuration not stated),.,.,.,.,.,36
C[C@H](CO)N1C[C@H](C)[C@@H](CN(C)CC2CCCCC2)Oc2ccc(NC(=O)Cn3cnnn3)cc2C1=O,/,.,/,.,.,/
Cc1nc2sccn2c(=O)c1S(=O)(=O)N1CCN(c2cccc(Cl)c2)CC1,.,.,.,.,.,.
Cc1nc2ccccc2c(=O)n1/N=C/c1ccc2ccccc2c1O,.,.,.,.,.,67
COc1ccc(NC(=O)c2noc(C(C)C)c2[N+](=O)[O-])cc1,.,.,.,.,.,.
Cc1ccc(SCC2=NN(c3nc(C)cc(C)n3)C(=O)C2)cc1,.,.,.,.,.,37
CN(C)CCCNC(=O)C(=O)NCC1OCCN1S(=O)(=O)c1cccs1 (configuration not stated),.,.,.,.,64,.
Cn1c(N)c(C(=O)COC(=O)/C=C/c2cccc(Cl)c2)c(=O)n(C)c1=O,/,.,/,.,.,/
Cc1ccc(-n2nnnc2SCC(=O)c2cc(C)n(CC3CCCO3)c2C)cc1 (configuration not stated),.,.,101,.,.,.
CCOc1cc(C(c2c(C)[nH][nH]c2=O)c2c(C)[nH][nH]c2=O)ccc1O,.,.,.,.,.,46
CCc1cccc(NC(=O)CN(c2ccc(C)cc2)S(=O)(=O)c2c(C)noc2C)c1,.,.,.,.,.,.
COc1cc(/C=C/[N+](=O)[O-])ccc1OC(=O)/C=C/c1ccc(F)cc1,.,.,.,.,.,.
Cc1cc2n(n1)C(c1ccc(N(C)C)cc1)Nc1ccccc1-2 (configuration not stated),.,47,.,.,.,.
Cc1ccc(S(=O)(=O)NN2C(=O)/C(=C/c3cccs3)SC2=S)cc1,.,.,.,.,.,37
COc1ccc([C@H]2CC(=O)C=C(c3cc(Cl)ccc3C)C2)cc1,.,.,/,.,.,/
O=C(O)c1ccccc1Sc1c([N+](=O)[O-])cc(C(F)(F)F)cc1[N+](=O)[O-],.,.,.,.,.,36.1
SMILES,ZTA DNA inh,proCasp7 act,EBNA-1 inh,procasp3 activ,Apaf-1 inh,GSTO1 counter
N#C/C(=C\c1ccc(-c2ccccc2[N+](=O)[O-])o1)C(=O)N1CCOCC1,.,.,.,.,.,.
COc1cccc(-c2ncc3ccccc3c2COC(=O)CCC(=O)O)c1,.,.,/,.,.,/
O=C(N/N=C/c1c(O)ccc2ccccc12)c1ccc[n+](CCO)c1,.,.,.,.,.,43.8
COc1ccc2ccccc2c1C1CC(=O)N2CN(C)CSC2=C1C#N (configuration not stated),.,.,.,.,71.2,.
CCC1CCCCN1C(=O)c1ccc2nc(Cc3ccc(OC)cc3)oc2c1 (configuration not stated),.,.,.,.,.,.
O=C(c1ccccc1NS(=O)(=O)c1cccc([N+](=O)[O-])c1)N1CCOCC1,.,.,.,26,.,.
CC1=NN(c2ccccc2)C(=O)/C1=C\c1ccc(Oc2ccc([N+](=O)[O-])cc2[N+](=O)[O-])cc1,.,.,.,.,92,77
O=C(NNC(=O)c1cc(O)c(O)c(O)c1)NC1CCCCC1,.,.,.,.,.,36
CCCCCCCNC(=O)CN1N=C(c2ccc(C)cc2)CCC1=O,.,.,.,.,.,.
O=C(O)CSc1cc(NS(=O)(=O)c2ccc(Cl)cc2)c2ccccc2c1O,.,.,.,.,/,88
CC(C)NC(=S)N=Nc1c(O)[nH]c2ccc([N+](=O)[O-])cc12,.,.,.,.,.,.
O=C(COC(=O)CCC(=O)c1ccc(F)cc1)NCc1ccccc1Cl,/,.,/,.,.,/
CCOC(=O)c1ccc(N2CSC3=C(C#N)C(c4ccc(OC)cc4OC)CC(=O)N3C2)cc1 (configuration not stated),.,.,.,.,50.3,.
O=C(CC1NC(=O)NC1=O)Nc1ccccc1 (configuration not stated),.,.,.,.,.,.
CC(=O)C1=C(c2ccccc2)NC(=O)NC1c1ccc2c(c1)OCO2 (configuration not stated),.,.,.,.,.,.
CC(C)c1onc(C(=O)NCCc2ccccc2)c1[N+](=O)[O-],.,.,.,.,.,37
N#Cc1cccc(N=Cc2c(O)ccc3ccccc23)c1,.,.,.,.,.,37.9
O=C(N/N=C\c1ccc(-c2ccccc2[N+](=O)[O-])o1)C1COc2cc3ccccc3cc2O1 (configuration not stated),.,.,.,.,81,.
Cc1ccc(SCc2cc(=O)n3[nH]c(C)nc3n2)cc1,.,.,.,.,.,.
C/C(N)=N\S(=O)(=O)c1ccc(Cl)cc1,.,.,.,.,.,35.6
CCC(C)[C@H]1CN=C(N)N1CC1CCCCC1 (some centres not stated),.,.,.,.,.,.
O=C1CCc2cc(S(=O)(=O)Nc3ccccc3F)ccc2N1,.,.,/,.,.,/
COc1ccc2cc1Oc1ccc(cc1)C[C@H]1c3c(cc(OC)c4c3Oc3c(ccc5c3[C@H](C2)N(C)CC5)O4)CCN1C,/,.,/,.,59,/

# Bioassay records: PubChem BioAssay, several laboratories
